In ChEMBL document CHEMBL4261564, “Studies on enantioselectivity of chiral 4-acetylamino-6-alkyloxy-2-alkylthiopyrimidines acting as antagonists of the human A3 adenosine receptor” (Medchemcomm, 2018):

Key:
Adenosine receptor A3 [1] = molecular target: T1, Adenosine receptor A3 (Homo sapiens, UniProt P0DMS8); assay: Displacement of [3H]NECA from recombinant human adenosine A3 receptor expressed in CHO cell membranes measured after 180 mins
T1 sequence (P0DMS8 whole entry): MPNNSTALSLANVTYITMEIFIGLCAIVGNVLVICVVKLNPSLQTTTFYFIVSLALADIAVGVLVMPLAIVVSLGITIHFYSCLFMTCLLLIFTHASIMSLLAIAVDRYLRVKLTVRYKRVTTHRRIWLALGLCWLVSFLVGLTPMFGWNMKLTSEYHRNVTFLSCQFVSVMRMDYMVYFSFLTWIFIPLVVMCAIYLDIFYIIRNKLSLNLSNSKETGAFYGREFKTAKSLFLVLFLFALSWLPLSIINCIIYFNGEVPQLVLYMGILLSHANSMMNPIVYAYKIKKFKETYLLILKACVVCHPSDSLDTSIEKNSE

Adenosine receptor A3 [2] = molecular target: T1, Adenosine receptor A3; assay: Antagonist activity at recombinant human adenosine A3 receptor expressed in CHO cells assessed as reduction in Cl-IB-MECA-induced inhibition of forskolin-stimulated [3H]cAMP accumulation preincubated for 10 mins followed by Cl-IB-MECA addition measured after 30 mins by liquid scintillation counting method; format: functional, cell-based
Procedure, shortened: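 A3 AR CHO cells are plated at about 30,000 per well and used 24 h later. They are preincubated 15 min at 37 °C in DMEM containing ADA 1 U/mL and Ro20-1724 20 µM. Compound is added 10 min before Cl-IB-MECA, with 1 µM forskolin present. The reaction is stopped with 0.4 N HCl and neutralised with KOH. cAMP is measured by competitive binding of [3H]cAMP (2 nM) to bovine adrenal binding protein for 150 min at 0 °C, then filtered and counted by scintillation.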

Adenosine receptor A1 = molecular target: T2, Adenosine receptor A1 (Homo sapiens, UniProt P30542); assay: Displacement of [3H]DPCPX from human adenosine A1 receptor expressed in CHO cell membranes after 180 mins
T2 sequence (P30542 whole entry): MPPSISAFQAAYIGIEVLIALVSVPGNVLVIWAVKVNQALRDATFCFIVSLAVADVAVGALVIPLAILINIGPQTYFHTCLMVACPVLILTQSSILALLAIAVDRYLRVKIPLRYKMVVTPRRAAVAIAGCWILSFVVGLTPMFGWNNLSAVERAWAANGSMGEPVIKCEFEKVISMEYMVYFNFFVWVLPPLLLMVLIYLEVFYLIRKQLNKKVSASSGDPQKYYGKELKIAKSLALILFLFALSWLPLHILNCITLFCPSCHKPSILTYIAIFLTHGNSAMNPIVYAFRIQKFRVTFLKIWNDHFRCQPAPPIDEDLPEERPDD
Procedure, shortened: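 Membranes (30 µg protein) are incubated with 3 nM [3H]DPCPX at 25 °C in Tris-HCl 50 mM, MgCl2 2 mM, ADA 2 U/mL, pH 7.4. Six test concentrations are used, and nonspecific binding is set with 50 µM R-PIA. The Kd of 3 nM is used for Ki. Values are the mean of at least three experiments, each in duplicate.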

Adenosine receptor A2b = molecular target: T3, Adenosine receptor A2b (Homo sapiens, UniProt P29275); assay: Displacement of [3H]NECA from recombinant human adenosine A2B receptor expressed in CHO cell membranes measured after 180 mins
T3 sequence (P29275 whole entry): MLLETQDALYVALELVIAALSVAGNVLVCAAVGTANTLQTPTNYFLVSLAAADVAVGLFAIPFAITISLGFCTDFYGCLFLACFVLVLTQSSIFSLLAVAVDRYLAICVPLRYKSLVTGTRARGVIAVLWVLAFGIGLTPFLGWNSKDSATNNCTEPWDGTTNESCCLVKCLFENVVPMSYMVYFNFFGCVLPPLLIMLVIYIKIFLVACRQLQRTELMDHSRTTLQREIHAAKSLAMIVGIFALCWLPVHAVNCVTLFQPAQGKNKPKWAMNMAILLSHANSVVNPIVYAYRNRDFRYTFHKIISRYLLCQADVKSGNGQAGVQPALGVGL

Adenosine receptor A2a = Adenosine receptor A2a (Homo sapiens, UniProt P29274); assay: Displacement of [3H]NECA from recombinant human adenosine A2A receptor expressed in CHO cell membranes measured after 90 mins
Adenosine receptor A2a, sequence (P29274 whole entry): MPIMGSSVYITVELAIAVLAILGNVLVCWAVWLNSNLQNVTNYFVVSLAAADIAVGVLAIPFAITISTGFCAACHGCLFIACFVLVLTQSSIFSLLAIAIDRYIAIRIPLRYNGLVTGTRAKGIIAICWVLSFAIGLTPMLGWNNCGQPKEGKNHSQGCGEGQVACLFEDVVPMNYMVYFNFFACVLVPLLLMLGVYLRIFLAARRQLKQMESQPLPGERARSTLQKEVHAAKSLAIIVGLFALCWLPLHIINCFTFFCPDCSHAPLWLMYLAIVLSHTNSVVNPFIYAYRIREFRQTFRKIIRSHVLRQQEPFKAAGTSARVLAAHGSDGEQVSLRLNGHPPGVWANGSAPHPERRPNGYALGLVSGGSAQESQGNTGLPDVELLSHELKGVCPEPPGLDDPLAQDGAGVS

Ki (Adenosine receptor A3 [1]) | IC50 (Adenosine receptor A3 [2]) | Ki (Adenosine receptor A1) | Ki (Adenosine receptor A2b) | Ki (Adenosine receptor A2a) | Compound
737 nM |  |  |  |  | CCCOc1cc(NC(C)=O)nc(S[C@H](C)c2ccccc2)n1
0.5 nM | 7.9 nM |  |  |  | CCCSc1nc(NC(C)=O)cc(O[C@@H](C)c2ccccc2)n1
1390 nM |  |  |  |  | CC[C@@H](C)Oc1cc(NC(C)=O)nc(SCc2ccccc2)n1
183 nM | 153 nM |  |  |  | CC[C@H](C)Oc1cc(NC(C)=O)nc(SCc2ccccc2)n1
1.7 nM |  |  |  |  | CCCSc1nc(NC(C)=O)cc(O[C@H](C)c2ccccc2)n1
440 nM | 428 nM |  |  |  | CCCOc1cc(NC(C)=O)nc(S[C@@H](C)c2ccccc2)n1
0.6 nM |  | > 1000 nM | > 1000 nM | > 1000 nM | CCCSc1nc(NC(C)=O)cc(OC(C)c2ccccc2)n1 (racemic)
195 nM |  | > 1000 nM | > 1000 nM | > 1000 nM | CCC(C)Oc1cc(NC(C)=O)nc(SCc2ccccc2)n1 (racemic)
580 nM |  | > 1000 nM | > 1000 nM | > 1000 nM | CCCOc1cc(NC(C)=O)nc(SC(C)c2ccccc2)n1 (racemic)
